For this experiment, the target named is T1, Cdc25B catalytic domain (Homo sapiens, UniProt P30305).
T1 sequence (P30305 374-551 limits assumed): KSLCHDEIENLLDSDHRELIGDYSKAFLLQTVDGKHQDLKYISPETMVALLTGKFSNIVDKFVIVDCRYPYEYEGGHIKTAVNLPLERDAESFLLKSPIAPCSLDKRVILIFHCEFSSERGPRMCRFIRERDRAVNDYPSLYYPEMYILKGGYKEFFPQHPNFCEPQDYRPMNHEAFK
Put plainly: OMFP fluorescence phosphatase assay, 10-point curve. Format: biochemical. The procedure, abridged:
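Recombinant human Cdc25B catalytic domain incubated with test compound and O-methylfluorescein phosphate substrate for 60 min; fluorescence change read at 485 nm excitation/525 nm emission. Percent inhibition taken relative to maximum and minimum controls. IC50 fitted to four-parameter logistic model over 10 concentrations, 25 μM to 0.2 μM; two independent experiments in triplicate.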

`O=C1C(Cl)=C(NCCN2CCOCC2)C(=O)c2c(Cl)ccnc21` [WDP1079, 4,7-Dichloro-6-(2-morpholin-4-yl-ethylamino)quinoline-5,8-dione]: the IC50 is 1100 ± 100 nM. As for `COc1ccnc2c1C(=O)C(NCCN1CCOCC1)=C(F)C2=O` [WDP1149, 7-Fluoro-4-methoxy-6-(2-morpholin-4-yl-ethylamino)quinoline-5,8-dione], the figure is 5300 ± 600 nM.

As to `O=C1C(Cl)=C(NCCN2CCOCC2)C(=O)c2nccnc21` [WDP1263, 6-Chloro-7-(2-morpholin-4-yl-ethylamino)quinoxaline-5,8-dione], the IC50 was 500 ± 100 nM.

These data come from PMC2752828 (Organic & biomolecular chemistry, 2008).
